Test results reported in the M2OR odorant receptor database.

Experiments:
Settings in all cases: stereoisomer not certain
UniProt Q8VG27 = target: T1, UniProt Q8VG27
T1 sequence (whole entry): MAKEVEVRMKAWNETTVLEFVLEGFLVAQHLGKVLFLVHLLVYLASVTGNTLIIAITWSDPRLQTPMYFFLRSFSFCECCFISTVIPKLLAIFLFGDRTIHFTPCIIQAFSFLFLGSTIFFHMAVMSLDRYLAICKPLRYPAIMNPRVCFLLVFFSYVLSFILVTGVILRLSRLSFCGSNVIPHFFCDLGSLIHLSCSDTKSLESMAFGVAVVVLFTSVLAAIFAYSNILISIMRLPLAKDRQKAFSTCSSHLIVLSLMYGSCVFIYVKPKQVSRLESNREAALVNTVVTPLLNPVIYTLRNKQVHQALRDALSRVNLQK
In short: (§1)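 Assay methods differ from source to source, frequently being transient luciferase assays in mammalian cell lines. For each receptor–molecule pair, the label responsive (active) applies when the original authors judged the measured signal statistically different from baseline, and non-responsive (inactive) applies otherwise.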

UniProt Q8VG53 = target: T2, UniProt Q8VG53
T2 sequence (whole entry): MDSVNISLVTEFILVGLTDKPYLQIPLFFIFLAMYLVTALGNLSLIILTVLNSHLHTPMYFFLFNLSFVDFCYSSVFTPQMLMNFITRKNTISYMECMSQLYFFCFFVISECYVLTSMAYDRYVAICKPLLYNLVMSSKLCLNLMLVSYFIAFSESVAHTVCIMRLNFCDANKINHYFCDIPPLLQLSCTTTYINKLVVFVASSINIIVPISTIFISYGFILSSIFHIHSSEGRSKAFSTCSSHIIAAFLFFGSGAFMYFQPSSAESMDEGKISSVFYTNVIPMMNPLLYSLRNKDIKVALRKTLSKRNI
In short: as §1

UniProt Q8VG64 = target: T3, UniProt Q8VG64
T3 sequence (whole entry): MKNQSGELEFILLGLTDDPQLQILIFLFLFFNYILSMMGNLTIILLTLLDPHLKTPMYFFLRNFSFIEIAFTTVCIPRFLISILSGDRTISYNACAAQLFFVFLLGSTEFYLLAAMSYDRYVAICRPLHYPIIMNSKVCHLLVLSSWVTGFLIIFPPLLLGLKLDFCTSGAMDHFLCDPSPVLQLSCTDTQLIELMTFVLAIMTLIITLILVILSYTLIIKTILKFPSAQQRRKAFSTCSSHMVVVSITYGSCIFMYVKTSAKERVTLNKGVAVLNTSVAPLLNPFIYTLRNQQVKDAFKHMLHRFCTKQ
In short: as §1

UniProt Q8VGB9 = target: T4, UniProt Q8VGB9
T4 sequence (whole entry): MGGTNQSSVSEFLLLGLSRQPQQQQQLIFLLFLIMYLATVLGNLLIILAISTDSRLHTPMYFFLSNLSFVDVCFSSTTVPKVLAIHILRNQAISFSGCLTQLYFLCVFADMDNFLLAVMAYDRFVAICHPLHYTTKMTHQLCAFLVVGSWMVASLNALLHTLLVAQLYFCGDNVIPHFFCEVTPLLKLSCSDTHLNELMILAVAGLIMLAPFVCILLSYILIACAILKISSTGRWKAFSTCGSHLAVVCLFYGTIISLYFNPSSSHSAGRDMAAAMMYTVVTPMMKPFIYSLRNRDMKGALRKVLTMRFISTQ
In short: as §1

UniProt Q8VGC6 = target: T5, UniProt Q8VGC6
T5 sequence (whole entry): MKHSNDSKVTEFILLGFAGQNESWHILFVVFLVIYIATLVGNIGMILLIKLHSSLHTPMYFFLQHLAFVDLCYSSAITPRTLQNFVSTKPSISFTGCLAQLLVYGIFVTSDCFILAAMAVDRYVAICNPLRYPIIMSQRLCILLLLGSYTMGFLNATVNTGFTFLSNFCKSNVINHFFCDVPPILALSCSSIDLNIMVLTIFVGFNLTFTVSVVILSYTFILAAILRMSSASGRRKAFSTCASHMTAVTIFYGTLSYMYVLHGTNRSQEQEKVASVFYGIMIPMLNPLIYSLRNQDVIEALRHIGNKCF
In short: as §1

UniProt Q8VGJ3 = target: T6, UniProt Q8VGJ3
T6 sequence (whole entry): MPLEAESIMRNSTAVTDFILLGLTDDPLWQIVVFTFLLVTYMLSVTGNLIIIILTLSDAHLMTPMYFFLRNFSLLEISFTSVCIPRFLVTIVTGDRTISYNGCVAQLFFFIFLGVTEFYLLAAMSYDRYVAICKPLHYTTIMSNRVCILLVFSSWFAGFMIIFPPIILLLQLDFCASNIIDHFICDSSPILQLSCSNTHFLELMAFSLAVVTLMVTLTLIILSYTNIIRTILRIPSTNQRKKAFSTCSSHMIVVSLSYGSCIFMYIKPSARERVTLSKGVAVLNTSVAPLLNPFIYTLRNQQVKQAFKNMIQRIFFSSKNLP
In short: as §1

UniProt Q8VGL0 = target: T7, UniProt Q8VGL0
T7 sequence (whole entry): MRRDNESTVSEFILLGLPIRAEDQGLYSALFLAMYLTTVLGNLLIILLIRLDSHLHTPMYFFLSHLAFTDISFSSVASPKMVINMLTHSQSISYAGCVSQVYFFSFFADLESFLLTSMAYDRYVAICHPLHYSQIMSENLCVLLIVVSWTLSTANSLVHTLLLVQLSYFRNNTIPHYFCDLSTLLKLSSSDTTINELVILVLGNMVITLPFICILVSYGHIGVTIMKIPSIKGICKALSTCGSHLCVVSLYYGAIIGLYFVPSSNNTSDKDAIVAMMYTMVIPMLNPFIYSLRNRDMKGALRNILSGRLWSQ
In short: as §1

UniProt Q8VG28 = target: UniProt Q8VG28
In short: as §1

UniProt Q8VG49 = target: T8, UniProt Q8VG49
T8 sequence (whole entry): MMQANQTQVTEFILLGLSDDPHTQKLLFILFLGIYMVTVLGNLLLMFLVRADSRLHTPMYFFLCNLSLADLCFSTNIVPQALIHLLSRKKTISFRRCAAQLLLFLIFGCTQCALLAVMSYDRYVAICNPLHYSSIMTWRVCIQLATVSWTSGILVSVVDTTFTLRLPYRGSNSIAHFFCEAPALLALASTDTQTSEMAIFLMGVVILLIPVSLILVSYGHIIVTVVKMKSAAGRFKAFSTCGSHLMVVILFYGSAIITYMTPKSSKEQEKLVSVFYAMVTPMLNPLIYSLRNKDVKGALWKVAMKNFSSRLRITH
In short: as §1

UniProt Q8VG77 = target: T9, UniProt Q8VG77
T9 sequence (whole entry): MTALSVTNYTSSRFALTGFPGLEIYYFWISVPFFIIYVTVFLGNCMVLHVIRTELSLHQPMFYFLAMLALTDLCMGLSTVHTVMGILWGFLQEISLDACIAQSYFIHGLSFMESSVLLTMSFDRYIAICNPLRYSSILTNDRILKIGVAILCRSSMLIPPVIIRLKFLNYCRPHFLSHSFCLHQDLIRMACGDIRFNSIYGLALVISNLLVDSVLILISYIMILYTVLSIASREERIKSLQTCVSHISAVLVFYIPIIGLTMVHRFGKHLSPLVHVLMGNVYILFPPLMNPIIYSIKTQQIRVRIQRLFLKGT
In short: as §1

UniProt Q8VG96 = target: T10, UniProt Q8VG96
T10 sequence (whole entry): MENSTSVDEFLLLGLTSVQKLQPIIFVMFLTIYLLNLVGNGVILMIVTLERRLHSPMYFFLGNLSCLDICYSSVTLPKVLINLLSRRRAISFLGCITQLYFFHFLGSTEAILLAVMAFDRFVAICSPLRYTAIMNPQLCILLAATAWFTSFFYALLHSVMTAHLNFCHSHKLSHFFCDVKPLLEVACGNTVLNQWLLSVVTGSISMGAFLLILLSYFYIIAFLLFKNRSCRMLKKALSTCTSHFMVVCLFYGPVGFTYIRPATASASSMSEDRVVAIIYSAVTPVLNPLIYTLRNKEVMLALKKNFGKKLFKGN
In short: as §1

UniProt Q8VGD7 = target: T11, UniProt Q8VGD7
T11 sequence (whole entry): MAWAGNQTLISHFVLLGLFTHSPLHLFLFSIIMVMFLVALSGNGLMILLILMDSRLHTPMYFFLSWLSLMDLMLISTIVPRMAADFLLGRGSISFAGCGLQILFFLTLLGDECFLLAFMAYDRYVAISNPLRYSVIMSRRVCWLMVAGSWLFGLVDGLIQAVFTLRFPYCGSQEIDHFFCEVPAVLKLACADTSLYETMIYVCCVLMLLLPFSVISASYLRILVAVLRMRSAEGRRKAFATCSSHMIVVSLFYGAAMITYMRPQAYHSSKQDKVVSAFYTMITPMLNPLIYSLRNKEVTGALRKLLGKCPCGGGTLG
In short: as §1

UniProt Q8VGH1 = target: T12, UniProt Q8VGH1
T12 sequence (whole entry): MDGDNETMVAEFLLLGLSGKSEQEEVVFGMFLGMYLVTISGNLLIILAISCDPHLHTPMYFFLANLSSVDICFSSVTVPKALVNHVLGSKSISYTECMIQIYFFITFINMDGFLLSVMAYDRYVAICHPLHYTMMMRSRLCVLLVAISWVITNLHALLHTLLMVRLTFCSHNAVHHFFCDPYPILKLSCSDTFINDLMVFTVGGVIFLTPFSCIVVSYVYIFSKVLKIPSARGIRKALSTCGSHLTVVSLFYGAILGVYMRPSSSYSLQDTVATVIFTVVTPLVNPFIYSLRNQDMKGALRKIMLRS
In short: as §1

UniProt Q8VGJ1 = target: T13, UniProt Q8VGJ1
T13 sequence (whole entry): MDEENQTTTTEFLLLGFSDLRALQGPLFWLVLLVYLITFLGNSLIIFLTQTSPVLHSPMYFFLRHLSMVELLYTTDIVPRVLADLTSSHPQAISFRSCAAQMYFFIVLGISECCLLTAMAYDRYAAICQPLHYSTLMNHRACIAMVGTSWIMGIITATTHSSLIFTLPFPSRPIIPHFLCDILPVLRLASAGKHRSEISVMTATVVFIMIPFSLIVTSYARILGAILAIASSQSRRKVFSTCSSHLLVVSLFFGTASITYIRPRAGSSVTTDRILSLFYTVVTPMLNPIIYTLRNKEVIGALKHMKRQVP
In short: as §1

UniProt Q8VGJ5 = target: T14, UniProt Q8VGJ5
T14 sequence (whole entry): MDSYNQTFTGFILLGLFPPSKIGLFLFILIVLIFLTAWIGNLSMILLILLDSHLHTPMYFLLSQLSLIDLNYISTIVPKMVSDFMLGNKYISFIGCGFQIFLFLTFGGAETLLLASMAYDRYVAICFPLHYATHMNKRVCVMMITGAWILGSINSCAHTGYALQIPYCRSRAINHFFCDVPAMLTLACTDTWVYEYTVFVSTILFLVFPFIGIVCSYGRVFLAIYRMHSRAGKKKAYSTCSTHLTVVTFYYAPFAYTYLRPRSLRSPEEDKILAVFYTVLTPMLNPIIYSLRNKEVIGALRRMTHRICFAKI
In short: as §1

UniProt Q8VGL7 = target: T15, UniProt Q8VGL7
T15 sequence (whole entry): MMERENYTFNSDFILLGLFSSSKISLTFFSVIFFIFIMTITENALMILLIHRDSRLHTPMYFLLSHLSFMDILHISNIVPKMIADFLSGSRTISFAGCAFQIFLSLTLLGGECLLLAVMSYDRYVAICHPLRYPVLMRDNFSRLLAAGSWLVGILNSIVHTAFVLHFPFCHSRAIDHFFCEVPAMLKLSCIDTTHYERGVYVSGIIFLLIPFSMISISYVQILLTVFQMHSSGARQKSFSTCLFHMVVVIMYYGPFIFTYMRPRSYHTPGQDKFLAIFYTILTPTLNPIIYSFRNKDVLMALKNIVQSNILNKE
In short: as §1

Measured: odorant receptor agonist call

UniProt Q8VG28, sequence (Q8VG28 as listed by the source): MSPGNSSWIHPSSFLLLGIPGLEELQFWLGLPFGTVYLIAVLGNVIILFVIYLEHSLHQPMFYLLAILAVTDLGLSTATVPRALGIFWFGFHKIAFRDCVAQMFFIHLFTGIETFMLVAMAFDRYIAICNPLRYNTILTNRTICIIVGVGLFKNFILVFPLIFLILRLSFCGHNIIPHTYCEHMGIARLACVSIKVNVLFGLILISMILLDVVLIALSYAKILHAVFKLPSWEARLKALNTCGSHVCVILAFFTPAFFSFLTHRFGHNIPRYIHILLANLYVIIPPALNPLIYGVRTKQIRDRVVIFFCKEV

CC1CC=CCCCCCCCCCC(=O)C1 (stereo not drawn)
inactive: UniProt Q8VG27 | UniProt Q8VG53 | UniProt Q8VG64 | UniProt Q8VGB9 | UniProt Q8VGC6 | UniProt Q8VGJ3 | UniProt Q8VGL0

CCCC(=O)OCC
inactive: UniProt Q8VGC6

CCCCCC(C)(C)O
inactive: UniProt Q8VGC6

CCOc1ccccc1
inactive: UniProt Q8VGC6

O=C(O)CCCCCC(=O)O
inactive: UniProt Q8VG28

CCCCCCC(=O)[O-].[H+]
not listed: UniProt Q8VG27 | UniProt Q8VG53 | UniProt Q8VG64 | UniProt Q8VGB9 | UniProt Q8VGJ3
inactive: all other assays above

CC(O)c1ccccc1 (stereo not drawn)
inactive: UniProt Q8VGC6

CC(C)CN
inactive: UniProt Q8VGC6

O=C(O)CCCBr
inactive: UniProt Q8VG28

O=C([O-])CCCCC(=O)[O-].[H+].[H+]
inactive: UniProt Q8VG28

CSSSC
inactive: UniProt Q8VG27 | UniProt Q8VG53 | UniProt Q8VG64 | UniProt Q8VGB9 | UniProt Q8VGC6 | UniProt Q8VGJ3 | UniProt Q8VGL0

CCCCCC(C)O (stereo not drawn)
inactive: UniProt Q8VG27 | UniProt Q8VG53 | UniProt Q8VG64 | UniProt Q8VGB9 | UniProt Q8VGC6 | UniProt Q8VGJ3 | UniProt Q8VGL0

O=C(Cl)CCCCCCCC(=O)Cl
inactive: UniProt Q8VGC6

C=CCCCCCC
inactive: UniProt Q8VGC6

C1CCOCC1
inactive: UniProt Q8VG27 | UniProt Q8VG53 | UniProt Q8VG64 | UniProt Q8VGB9 | UniProt Q8VGC6 | UniProt Q8VGJ3 | UniProt Q8VGL0

CCC=CCCCCC=O
inactive: UniProt Q8VG27 | UniProt Q8VG53 | UniProt Q8VG64 | UniProt Q8VGB9 | UniProt Q8VGC6 | UniProt Q8VGJ3 | UniProt Q8VGL0

C1CCOC1
inactive: UniProt Q8VG27 | UniProt Q8VG53 | UniProt Q8VG64 | UniProt Q8VGB9 | UniProt Q8VGC6 | UniProt Q8VGJ3 | UniProt Q8VGL0
